Assay results published in PMC5503752 (Biophysical chemistry, 2017).
Like-named read-outs stand apart in the source and are kept apart here.

Experiments:
[1] = system: rat NaV1.2 IQ motif (residues 1901-1927) in YFP-CFP biosensor; assay: CaM titrations of NaV1.2IQ YFP-CFP FRET biosensor; format: binding; conditions: for Kd: read-out: Kd, apo CaM, apo (no CaCl2), pH 7.4, 22 °C, calculated from average ΔG
In short: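 Rat NaV1.2 residues 1901–1927 inserted between YFP and CFP, expressed in BL21(DE3) (IPTG, 40 h, 18 °C), used as clarified lysate. Biosensor at 0.5 nM (apo) to 5 nM (Ca2+). Titrant: paramecium-sequence CaM or its domains.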

NaV1.2IQ biosensor = format: binding, rat; conditions: for fractional decrease/change in YFP intensity of biosensor, apo: [CaM]:[biosensor] = 10^3:1, biosensor 4 nM, excitation 430 nm, YFP 525 nm
In short: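 Steady-state emission spectra were recorded with 430 nm excitation, showing CFP at 475 nm and YFP at 525 nm. Samples were biosensor alone or with >10^3-fold excess apo or Ca2+-saturated CaM, CaMN or CaMC, in titration buffer at pH 7.4 and 22 °C. Spectra were buffer-subtracted, dilution-corrected and normalized to free-biosensor intensity at 525 nm. Fractional YFP decrease was taken at λmax.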

[2] = system: sites III and IV of CaM bound to the NaV1.2 IQ motif; assay: Simulation of calcium binding to CaM bound to the NaV1.2 IQ motif
In short: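 Calcium binding to sites III and IV of IQ-bound CaM was simulated by thermodynamic linkage. Inputs were earlier-measured calcium-binding energies of CaM alone (ΔG1 −7.76, ΔG2 −15.92 kcal/mol) and the apo-versus-Ca2+ difference in IQ binding. The simulation used a total free energy of −13.99 kcal/mol and the same cooperativity as free CaM.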

NaV1.2 IQ motif = system: NaV1.2 IQ motif; set-up: species or system rat; conditions: free [CaM] 50–100 nM (estimated)
In short: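 Single-site fractional saturation isotherms of the IQ motif by apo or calcium-saturated CaM were simulated from the single-site binding equation. Input was the free energies measured by biosensor titration.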

rat Nav1.2IQp = conditions: thermodynamic linkage analysis; cited from earlier work
[3] = system: IQ motifs of NaV1.2, 1.5, and 1.6; conditions: cited from earlier work
ryanodine receptor RyR1 = conditions: cited from earlier work
CaV1.2 IQ motif = conditions: cited from earlier work
CaM = conditions: absence of IQ motif; same conditions as this study; cited from earlier work
[4] = system: CaM bound to NaV1.2 IQ motif; conditions: cited from earlier work
NaV1.5 DIII-DIV linker = conditions: cited from earlier work

Calmodulin [CaM]
ratio of Kd, (Ca^2+)4-CaM over apo CaM (higher, weaker) ([1]; (Ca^2+)4-CaM vs apo CaM): ~ 30 fold | Kd [1]: 3.2 nM | fractional decrease/change in YFP intensity of biosensor, apo (NaV1.2IQ biosensor): 36% | predicted occupancy of IQ motif by (Ca^2+)4-CaM at high calcium ([2]; 10 03BCM free calcium): ~ 68% | predicted occupancy of NaV1.2 IQ motif, (Ca^2+)4-CaM (NaV1.2 IQ motif): 37–54% | predicted occupancy of NaV1.2 IQ motif, apo CaM (NaV1.2 IQ motif): 94–97% | relative affinity of apo vs calcium-saturated CaM for rat Nav1.2IQp (rat Nav1.2IQp): binds more favorably than calcium-saturated CaM | affinity for apo CaM relative to (Ca^2+)4-CaM, NaV IQ motifs [3]: higher affinity for apo CaM than (Ca^2+)4-CaM | effect on RyR1 (ryanodine receptor RyR1; listed as apo CaM): activated | effect on RyR1 (ryanodine receptor RyR1; listed as calcium-saturated CaM): inhibited | affinity of (Ca^2+)4-CaM relative to apo CaM for CaV1.2 IQ motif (CaV1.2 IQ motif): higher affinity for (Ca^2+)4-CaM than apo CaM

[Ca+2] [calcium]
total free energy of calcium binding to sites III and IV of CaM bound to NaV1.2 IQ motif ([2]; simulation for illustration, same cooperativity as CaM alone): -13.99 kcal/mol | ΔG1 (printed AG1) of calcium binding to CaM alone (CaM): -7.76 kcal/mol | ΔG2 of calcium binding to CaM alone (CaM): -15.92 kcal/mol | calcium equivalents (ions per CaM) required for saturation ([4]; CaM bound to NaV1.2 IQ motif, NMR titration): 4 | calcium-binding affinity of sites III and IV (CaMC) in CaM-IQp complex [4]: diminished

C-domain of CaM [CaMC]
Kd [1]: 11.6 nM | calcium-saturated CaMC bound to NaV1.2-IQ ([2]; neuronal intracellular Ca^2+ range centered on 10 03BCM, simulation, Fig. 7B): 50–75% | affinity of CaMC for NaV1.5 DIII-DIV linker (NaV1.5 DIII-DIV linker): micromolar affinity

N-domain of CaM [CaMN]
binding to NaV1.2IQ biosensor, in words ([1]; CaMN, apo and 1 mM calcium): negligible binding | deflection in fluorescence intensity relative to that seen at 50 nM CaMC (NaV1.2IQ biosensor; 50 pM CaMN (so in the source) vs 50 nM CaMC): less than 1% | fractional decrease/change in YFP intensity of biosensor, apo (NaV1.2IQ biosensor): ~ 1% | binding of CaMN to NaV IQ motifs ([3]; NaV1.2, 1.5 and 1.6 IQ motifs): undetectable or very weak binding
